Data as given in ChEMBL document CHEMBL4152287, “Synthesis and characterization of novel classes of PDE10A inhibitors - 1H-1,3-benzodiazoles and imidazo[1,2-a]pyrimidines” (Eur J Med Chem, 2018).

Experiments:
[1] = molecular target: T1, cAMP and cAMP-inhibited cGMP 3',5'-cyclic phosphodiesterase 10A (Homo sapiens, UniProt Q9Y233); assay: Inhibition of Ca2+/calmodulin-induced recombinant human full length N-terminal GST-tagged PDE10A1 expressed in baculovirus infected Sf9 cells using cAMP as substrate pretreated for 10 mins followed by substrate addition and measured after 40 mins by kinase-Glo luminescence assay
[2] = Intrinsic clearance in rat liver microsomes in presence of NADP/G6P/G6P dehydrogenase/MgCl2 by LC/MS analysis; type: ADME, microsome; details: read-out: CLH
How it was run: (§1)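 Phase-1 liver microsomal stability assay for the named species, with intrinsic clearance reported in µl x min^-1 x mg^-1.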

[3] = molecular target: High affinity cGMP-specific 3',5'-cyclic phosphodiesterase 9A (Homo sapiens, UniProt O76083); assay: Inhibition of Ca2+/calmodulin-induced recombinant human full length N-terminal GST-tagged PDE9A2 expressed in baculovirus infected Sf9 cells using cGMP as substrate pretreated for 10 mins followed by substrate addition and measured after 60 mins by kinase-Glo luminescence assay
How it was run: (§2)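 Selectivity screen run as a PDE-Glo enzymatic-activity luminescence assay, with IC50 values determined against each counter-screen PDE isoform.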

[4] = molecular target: Dual specificity calcium/calmodulin-dependent 3',5'-cyclic nucleotide phosphodiesterase 1C (Homo sapiens, UniProt Q14123); assay: Inhibition of Ca2+/calmodulin-induced full-length recombinant human N-terminal GST-tagged PDE1C expressed in baculovirus infected Sf9 insect cells using cAMP as substrate pretreated for 10 mins followed by substrate addition and measured after 30 mins by kinase-Glo luminescence assay; how it was run: as §2
[5] = Intrinsic clearance in human liver microsomes in presence of NADP/G6P/G6P dehydrogenase/MgCl2 by LC/MS analysis; type: ADME, microsome; details: read-out: CLH; how it was run: as §1
[6] = molecular target: T1, cAMP and cAMP-inhibited cGMP 3',5'-cyclic phosphodiesterase 10A; assay: Inhibition of PDE10 (unknown origin)
[7] = Intrinsic clearance in rat liver microsomes; type: ADME, microsome

High affinity cGMP-specific 3',5'-cyclic phosphodiesterase 9A, sequence (O76083 whole entry, canonical isoform): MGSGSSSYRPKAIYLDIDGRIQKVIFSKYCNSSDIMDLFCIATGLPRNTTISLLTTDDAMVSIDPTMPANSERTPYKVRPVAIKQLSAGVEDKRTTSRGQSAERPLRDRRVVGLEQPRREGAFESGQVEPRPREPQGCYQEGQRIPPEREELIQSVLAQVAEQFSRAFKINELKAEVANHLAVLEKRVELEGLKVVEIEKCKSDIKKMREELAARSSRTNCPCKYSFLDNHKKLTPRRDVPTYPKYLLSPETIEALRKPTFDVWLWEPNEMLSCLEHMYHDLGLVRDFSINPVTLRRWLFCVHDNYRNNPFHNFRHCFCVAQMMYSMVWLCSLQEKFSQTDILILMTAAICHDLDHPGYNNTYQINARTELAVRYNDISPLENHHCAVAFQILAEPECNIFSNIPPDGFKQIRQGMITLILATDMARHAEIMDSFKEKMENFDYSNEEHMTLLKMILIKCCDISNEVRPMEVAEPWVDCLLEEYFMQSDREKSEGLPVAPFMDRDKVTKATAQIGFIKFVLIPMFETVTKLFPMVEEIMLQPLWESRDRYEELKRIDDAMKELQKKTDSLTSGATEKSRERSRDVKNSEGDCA
Dual specificity calcium/calmodulin-dependent 3',5'-cyclic nucleotide phosphodiesterase 1C, sequence (Q14123 whole entry): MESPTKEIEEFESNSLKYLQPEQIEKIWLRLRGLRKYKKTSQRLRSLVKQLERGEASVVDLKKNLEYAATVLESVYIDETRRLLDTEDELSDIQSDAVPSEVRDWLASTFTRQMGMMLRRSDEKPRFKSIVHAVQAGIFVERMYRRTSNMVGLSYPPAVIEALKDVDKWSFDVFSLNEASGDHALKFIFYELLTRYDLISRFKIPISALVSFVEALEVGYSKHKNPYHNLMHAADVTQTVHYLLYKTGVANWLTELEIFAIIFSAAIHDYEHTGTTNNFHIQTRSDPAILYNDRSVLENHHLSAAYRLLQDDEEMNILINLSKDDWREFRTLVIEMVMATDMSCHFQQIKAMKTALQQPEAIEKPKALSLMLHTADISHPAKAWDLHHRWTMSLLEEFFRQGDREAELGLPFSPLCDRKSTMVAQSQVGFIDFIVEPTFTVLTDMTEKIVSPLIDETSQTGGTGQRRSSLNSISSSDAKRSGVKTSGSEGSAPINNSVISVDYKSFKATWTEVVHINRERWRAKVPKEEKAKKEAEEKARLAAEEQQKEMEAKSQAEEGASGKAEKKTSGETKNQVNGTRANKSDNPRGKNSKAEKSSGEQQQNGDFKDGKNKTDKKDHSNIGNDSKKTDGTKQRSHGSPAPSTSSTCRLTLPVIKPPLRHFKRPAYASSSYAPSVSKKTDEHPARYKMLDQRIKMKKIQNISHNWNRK
T1 sequence (Q9Y233 whole entry): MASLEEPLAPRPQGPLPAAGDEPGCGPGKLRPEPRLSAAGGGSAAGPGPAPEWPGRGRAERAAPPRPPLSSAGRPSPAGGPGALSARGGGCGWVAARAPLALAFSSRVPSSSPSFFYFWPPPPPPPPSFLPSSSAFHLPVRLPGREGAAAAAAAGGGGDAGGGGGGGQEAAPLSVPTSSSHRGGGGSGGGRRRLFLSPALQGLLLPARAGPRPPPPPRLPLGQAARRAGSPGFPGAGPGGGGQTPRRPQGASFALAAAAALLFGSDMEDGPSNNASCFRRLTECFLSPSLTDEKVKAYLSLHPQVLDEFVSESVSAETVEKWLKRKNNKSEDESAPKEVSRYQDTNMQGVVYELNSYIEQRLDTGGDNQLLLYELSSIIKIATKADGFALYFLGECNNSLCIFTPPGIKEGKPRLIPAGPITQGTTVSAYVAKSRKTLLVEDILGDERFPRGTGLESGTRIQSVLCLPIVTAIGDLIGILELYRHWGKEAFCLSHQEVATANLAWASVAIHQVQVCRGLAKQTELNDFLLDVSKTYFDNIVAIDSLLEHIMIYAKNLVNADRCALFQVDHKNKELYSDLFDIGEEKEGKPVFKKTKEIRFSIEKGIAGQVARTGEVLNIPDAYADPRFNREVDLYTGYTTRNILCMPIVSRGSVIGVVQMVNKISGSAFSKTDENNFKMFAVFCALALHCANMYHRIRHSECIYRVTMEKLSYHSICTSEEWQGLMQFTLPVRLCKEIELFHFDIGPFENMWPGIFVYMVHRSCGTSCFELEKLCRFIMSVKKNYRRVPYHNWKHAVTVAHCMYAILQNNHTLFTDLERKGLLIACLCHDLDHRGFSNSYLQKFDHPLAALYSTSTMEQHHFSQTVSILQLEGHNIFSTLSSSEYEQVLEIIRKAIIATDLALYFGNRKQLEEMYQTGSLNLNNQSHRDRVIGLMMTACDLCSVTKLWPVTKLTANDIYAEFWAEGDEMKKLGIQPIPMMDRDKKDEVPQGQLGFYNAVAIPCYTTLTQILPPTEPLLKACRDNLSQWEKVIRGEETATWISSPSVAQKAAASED

| Structure (SMILES) | IC50 ([1]; read-out: IC50) | IC50 [3] | IC50 [4] | other results |
| --- | --- | --- | --- | --- |
| Cc1nc(-c2ccn3cc(-c4ccccc4)nc3n2)nc2ccccc12 | 163 nM |  |  |  |
| Cc1cc(C)n2nc(-c3ccn4nc(-c5ncccn5)nc4c3)nc2n1 | > 5000 nM |  |  |  |
| Cc1ncc(C)n2nc(-c3ccc4cc(-c5ccccc5)nn4c3)nc12 | 581 nM |  |  |  |
| Cc1ncc(C)n2nc(-c3ccn4cc(-c5ccccc5Br)nc4n3)nc12 | 145 nM | > 10000 nM | > 10000 nM | microsomal CLint [2]: 1.8 µL/min/mg |
| Cc1cc(C)n2nc(-c3ccn4cc(-c5ccccc5)nc4n3)nc2n1 |  | > 10000 nM | > 10000 nM |  |
| Cc1ncc(C)n2nc(-c3ccn4cc(-c5nccs5)nc4n3)nc12 | 135 nM | > 10000 nM | > 10000 nM |  |
| Cc1ncc(C)n2nc(-c3ccn4cc(-c5ccc(F)cc5Cl)nc4n3)nc12 | > 1000 nM |  |  | microsomal CLint [2]: 11.5 µL/min/mg |
| Cc1cc(C)n2nc(-c3ccc4cc(-c5ccccc5)nn4c3)nc2n1 | 770 nM |  |  |  |
| Cc1nc(-c2ccn3nc(-c4ccccc4)nc3c2)nc2ccccc12 | 884 nM |  |  |  |
| Cc1cc(C)n2c(Br)c(CSc3nc4ccccc4[nH]3)nc2n1 |  |  |  | IC50 [6]: 210 nM; CLH [7]: 3.6 µL/min/mg |
| Cc1ncc(C)n2nc(-c3ccn4cc(-c5cccc(Cl)c5)nc4n3)nc12 | 107 nM | > 10000 nM | > 10000 nM | microsomal CLint [2]: 18.9 µL/min/mg |
| Cc1cc(C)n2nc(-c3ccc4nc(-c5ccccc5)n(C)c4c3)nc2n1 |  |  |  | IC50 ([1]; sf9): Not Active |
| Cc1cc(C)n2nc(CCc3nc(-c4ccccc4)cn3C)nc2n1 |  |  |  | IC50 [6]: 67 nM; CLH [7]: 13 µL/min/mg |
| Cc1cc(C)n2nc(-c3ccn4cc(-c5nccs5)nc4n3)nc2n1 | 458 nM |  |  |  |
| Cc1cc(C)n2nc(-c3ccn4nc(-c5ccccc5)nc4c3)nc2n1 | 381 nM |  |  |  |
| Cc1ncc(C)n2nc(-c3ccn4cc(-c5ccc(Br)cc5)nc4n3)nc12 | > 1000 nM |  |  | microsomal CLint [2]: 15 µL/min/mg |
| Cc1cc(C)n2nc(-c3ccn4cc(-c5ccccn5)nc4n3)nc2n1 | 280 nM |  |  |  |
| Cc1ncc(C)n2nc(-c3ccn4nc(-c5ccccc5)nc4c3)nc12 | 268 nM |  |  |  |
| Cc1ncc(C)n2nc(-c3ccn4cc(-c5ccc(F)cc5)nc4n3)nc12 | 76 nM | > 10000 nM | > 10000 nM | microsomal CLint [2]: 3.1 µL/min/mg |
| Cc1ncc(C)n2nc(-c3ccn4cc(-c5ccccn5)nc4n3)nc12 | 115 nM | > 10000 nM | > 10000 nM |  |
| Cc1nc(-c2ccc3nc(-c4ccccc4)[nH]c3c2)nc2ccccc12 | 315 nM |  |  | microsomal CLint [2]: > 450 µL/min/mg |

More lines, main results first:

| IC50 ([1]; read-out: IC50) | IC50 [3] | IC50 [4] | Structure (SMILES) | other results |
| --- | --- | --- | --- | --- |
| 280 nM |  |  | Cc1ncc(C)n2nc(-c3ccc4nc(-c5ccccc5OC(F)(F)F)[nH]c4c3)nc12 |  |
|  | > 10000 nM | > 10000 nM | Cc1ncc(C)n2nc(-c3ccc4[nH]c(-c5ccccn5)nc4c3)nc12 | microsomal CLint [2]: 11.1 µL/min/mg |
| > 1000 nM |  |  | Cc1ncc(C)n2nc(-c3ccc4nc(-c5cnccn5)[nH]c4c3)nc12 |  |
| 52 nM | > 10000 nM | > 10000 nM | COc1ccccc1-c1cn2ccc(-c3nc4c(C)ncc(C)n4n3)nc2n1 | microsomal CLint [2]: 9.1 µL/min/mg |
| 280 nM |  |  | Cc1ncc(C)n2nc(-c3ccc4nc(-c5nccn5C)[nH]c4c3)nc12 |  |
| 198 nM | > 10000 nM | > 10000 nM | Cc1cnc(-c2nc3ccc(-c4nc5c(C)ncc(C)n5n4)cc3[nH]2)s1 |  |
|  | > 10000 nM | > 10000 nM | COc1ccccc1-c1nc2ccc(-c3nc4c(C)ncc(C)n4n3)cc2[nH]1 |  |
| 67 nM | > 10000 nM | > 10000 nM | Cc1ncc(C)n2nc(-c3ccc4nc(-c5ccco5)[nH]c4c3)nc12 | microsomal CLint [2]: 26.3 µL/min/mg |
| 40 nM | > 10000 nM | > 10000 nM | COc1cccnc1-c1nc2ccc(-c3nc4c(C)ncc(C)n4n3)cc2[nH]1 | microsomal CLint [2]: 5.4 µL/min/mg; microsomal CLint [5]: 0.7 µL/min/mg |
| > 1000 nM |  |  | Cc1ncc(C)n2nc(-c3ccc4nc(Cc5ccccc5)[nH]c4c3)nc12 |  |
| 242 nM |  |  | Cc1ccccc1-c1nc2ccc(-c3nc4c(C)ncc(C)n4n3)cc2[nH]1 |  |
|  | > 10000 nM | > 10000 nM | Cc1ncc(C)n2nc(-c3ccc4[nH]c(-c5ccccc5F)nc4c3)nc12 |  |
| 161 nM | > 10000 nM | > 10000 nM | Cc1ncc(C)n2nc(-c3ccc4nc(-c5ccc(Cl)s5)[nH]c4c3)nc12 |  |
| > 1000 nM |  |  | Cc1ncc(C)n2nc(-c3ccc4nc(-c5ccccc5C(F)(F)F)[nH]c4c3)nc12 |  |
| 146 nM | > 10000 nM | > 10000 nM | Cc1ncc(C)n2nc(-c3ccc4nc(-c5cccc(Br)c5)[nH]c4c3)nc12 |  |
| 268 nM |  |  | Cc1ncc(C)n2nc(-c3ccc4nc(-c5cscn5)[nH]c4c3)nc12 |  |
|  | > 10000 nM | > 10000 nM | Cc1ncc(C)n2nc(-c3ccc4nc(-c5ccc(F)cc5)[nH]c4c3)nc12 |  |
|  | > 10000 nM | > 10000 nM | Cc1ncc(C)n2nc(-c3ccc4nc(-c5nccs5)[nH]c4c3)nc12 |  |
| 28 nM | > 10000 nM | > 10000 nM | Cc1ncc(C)n2nc(-c3ccc4nc(-c5cccs5)[nH]c4c3)nc12 |  |
| > 300 nM |  |  | Cc1ncc(C)n2nc(-c3ccc4[nH]c(-c5cocn5)nc4c3)nc12 |  |
| 166 nM | > 10000 nM | > 10000 nM | Cc1ncc(C)n2nc(-c3ccc4nc(-c5cccnc5)[nH]c4c3)nc12 |  |
| 117 nM | > 10000 nM | > 10000 nM | Cc1csc(-c2nc3ccc(-c4nc5c(C)ncc(C)n5n4)cc3[nH]2)n1 |  |
| 135 nM | > 10000 nM | > 10000 nM | Cc1ncc(C)n2nc(-c3ccc4nc(-c5cncs5)[nH]c4c3)nc12 |  |
| > 1000 nM |  |  | Cc1ncc(C)n2nc(-c3ccc4nc(-c5cnc6ccccc6n5)[nH]c4c3)nc12 |  |
| > 280 nM |  |  | COc1ccnc(-c2nc3ccc(-c4nc5c(C)ncc(C)n5n4)cc3[nH]2)c1 |  |
| 69 nM | > 10000 nM | > 10000 nM | Cc1ncc(C)n2nc(-c3ccc4nc(-c5ncccc5F)[nH]c4c3)nc12 | microsomal CLint [2]: 1.8 µL/min/mg |
| > 280 nM |  |  | COc1ccc(OC)c(-c2cn3ccc(-c4nc5c(C)ncc(C)n5n4)nc3n2)c1 |  |
| 382 nM |  |  | Cc1ncc(C)n2nc(-c3ccc4nc(-c5ccccc5C#N)[nH]c4c3)nc12 |  |
|  | > 10000 nM | > 10000 nM | Cc1cc(C)n2nc(-c3ccc4nc(-c5ccccc5)[nH]c4c3)nc2n1 |  |
|  | > 10000 nM | > 10000 nM | Cc1ncc(C)n2nc(-c3ccc4[nH]c(-c5ccccc5)nc4c3)nc12 | microsomal CLint [2]: 27.4 µL/min/mg; microsomal CLint [5]: 34.4 µL/min/mg |
